Measurements: publication PMC4300256 (Aquatic toxicology (Amsterdam, Netherlands), 2014)
Like-named read-outs stand apart in the source and are kept apart here.

How the values were obtained:
RyR1 [1] = biological target: T1, RyR1 (Fundulus heteroclitus, UniProt A0A3Q2R0L4); assay: PCB 95 induced [^3H]Ry binding; assay type: biochemical; details: for maximum response achieved, [^3H]Ry binding: 8 nM [^3H]Ry, 50 µM CaCl2; for EC50: read-out: half-maximal effect concentration (EC50)
Summary of the method: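 Pooled skeletal muscle microsomes, 40 µg ml−1, were incubated with 8 nM [3H]Ry and 50 µM CaCl2 in RyR buffer (pH 7.1) at 25°C for 16 h. Test compound 0.01–20 µM in 0.5% DMSO; solvent control was 0.5% DMSO. After filtration and scintillation counting, specific binding was taken as a percent of the DMSO control and fitted by sigmoidal dose-response. 2–4 biological replicates, each in triplicate or quadruplicate.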

RyR1 [2] = biological target: T1, RyR1; assay: Ca^2+ induced [^3H]Ry binding; assay type: biochemical; details: NBH and SC killifish; 10 nM [^3H]Ry
Summary of the method: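 Skeletal muscle microsomes (≥4 fish pooled per population), 100 µg ml−1, with 10 nM [3H]Ry in 250 KCl/15 NaCl/20 HEPES mM buffer (pH 7.1), 25°C, 16 h. Free Ca2+ 0.25–10,000 µM set with CaCl2/EGTA. Nonspecific binding: 1000-fold unlabeled ryanodine plus 200 µM EGTA. GF/B filtration, scintillation counting. Bell-shaped curve fit. 2–4 biological replicates, each run in triplicate or quadruplicate.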

RyR1 [3] = biological target: T1, RyR1; assay type: binding; details: two-site model, estimate ± SE

T1 sequence (A0A3Q2R0L4 1-4852): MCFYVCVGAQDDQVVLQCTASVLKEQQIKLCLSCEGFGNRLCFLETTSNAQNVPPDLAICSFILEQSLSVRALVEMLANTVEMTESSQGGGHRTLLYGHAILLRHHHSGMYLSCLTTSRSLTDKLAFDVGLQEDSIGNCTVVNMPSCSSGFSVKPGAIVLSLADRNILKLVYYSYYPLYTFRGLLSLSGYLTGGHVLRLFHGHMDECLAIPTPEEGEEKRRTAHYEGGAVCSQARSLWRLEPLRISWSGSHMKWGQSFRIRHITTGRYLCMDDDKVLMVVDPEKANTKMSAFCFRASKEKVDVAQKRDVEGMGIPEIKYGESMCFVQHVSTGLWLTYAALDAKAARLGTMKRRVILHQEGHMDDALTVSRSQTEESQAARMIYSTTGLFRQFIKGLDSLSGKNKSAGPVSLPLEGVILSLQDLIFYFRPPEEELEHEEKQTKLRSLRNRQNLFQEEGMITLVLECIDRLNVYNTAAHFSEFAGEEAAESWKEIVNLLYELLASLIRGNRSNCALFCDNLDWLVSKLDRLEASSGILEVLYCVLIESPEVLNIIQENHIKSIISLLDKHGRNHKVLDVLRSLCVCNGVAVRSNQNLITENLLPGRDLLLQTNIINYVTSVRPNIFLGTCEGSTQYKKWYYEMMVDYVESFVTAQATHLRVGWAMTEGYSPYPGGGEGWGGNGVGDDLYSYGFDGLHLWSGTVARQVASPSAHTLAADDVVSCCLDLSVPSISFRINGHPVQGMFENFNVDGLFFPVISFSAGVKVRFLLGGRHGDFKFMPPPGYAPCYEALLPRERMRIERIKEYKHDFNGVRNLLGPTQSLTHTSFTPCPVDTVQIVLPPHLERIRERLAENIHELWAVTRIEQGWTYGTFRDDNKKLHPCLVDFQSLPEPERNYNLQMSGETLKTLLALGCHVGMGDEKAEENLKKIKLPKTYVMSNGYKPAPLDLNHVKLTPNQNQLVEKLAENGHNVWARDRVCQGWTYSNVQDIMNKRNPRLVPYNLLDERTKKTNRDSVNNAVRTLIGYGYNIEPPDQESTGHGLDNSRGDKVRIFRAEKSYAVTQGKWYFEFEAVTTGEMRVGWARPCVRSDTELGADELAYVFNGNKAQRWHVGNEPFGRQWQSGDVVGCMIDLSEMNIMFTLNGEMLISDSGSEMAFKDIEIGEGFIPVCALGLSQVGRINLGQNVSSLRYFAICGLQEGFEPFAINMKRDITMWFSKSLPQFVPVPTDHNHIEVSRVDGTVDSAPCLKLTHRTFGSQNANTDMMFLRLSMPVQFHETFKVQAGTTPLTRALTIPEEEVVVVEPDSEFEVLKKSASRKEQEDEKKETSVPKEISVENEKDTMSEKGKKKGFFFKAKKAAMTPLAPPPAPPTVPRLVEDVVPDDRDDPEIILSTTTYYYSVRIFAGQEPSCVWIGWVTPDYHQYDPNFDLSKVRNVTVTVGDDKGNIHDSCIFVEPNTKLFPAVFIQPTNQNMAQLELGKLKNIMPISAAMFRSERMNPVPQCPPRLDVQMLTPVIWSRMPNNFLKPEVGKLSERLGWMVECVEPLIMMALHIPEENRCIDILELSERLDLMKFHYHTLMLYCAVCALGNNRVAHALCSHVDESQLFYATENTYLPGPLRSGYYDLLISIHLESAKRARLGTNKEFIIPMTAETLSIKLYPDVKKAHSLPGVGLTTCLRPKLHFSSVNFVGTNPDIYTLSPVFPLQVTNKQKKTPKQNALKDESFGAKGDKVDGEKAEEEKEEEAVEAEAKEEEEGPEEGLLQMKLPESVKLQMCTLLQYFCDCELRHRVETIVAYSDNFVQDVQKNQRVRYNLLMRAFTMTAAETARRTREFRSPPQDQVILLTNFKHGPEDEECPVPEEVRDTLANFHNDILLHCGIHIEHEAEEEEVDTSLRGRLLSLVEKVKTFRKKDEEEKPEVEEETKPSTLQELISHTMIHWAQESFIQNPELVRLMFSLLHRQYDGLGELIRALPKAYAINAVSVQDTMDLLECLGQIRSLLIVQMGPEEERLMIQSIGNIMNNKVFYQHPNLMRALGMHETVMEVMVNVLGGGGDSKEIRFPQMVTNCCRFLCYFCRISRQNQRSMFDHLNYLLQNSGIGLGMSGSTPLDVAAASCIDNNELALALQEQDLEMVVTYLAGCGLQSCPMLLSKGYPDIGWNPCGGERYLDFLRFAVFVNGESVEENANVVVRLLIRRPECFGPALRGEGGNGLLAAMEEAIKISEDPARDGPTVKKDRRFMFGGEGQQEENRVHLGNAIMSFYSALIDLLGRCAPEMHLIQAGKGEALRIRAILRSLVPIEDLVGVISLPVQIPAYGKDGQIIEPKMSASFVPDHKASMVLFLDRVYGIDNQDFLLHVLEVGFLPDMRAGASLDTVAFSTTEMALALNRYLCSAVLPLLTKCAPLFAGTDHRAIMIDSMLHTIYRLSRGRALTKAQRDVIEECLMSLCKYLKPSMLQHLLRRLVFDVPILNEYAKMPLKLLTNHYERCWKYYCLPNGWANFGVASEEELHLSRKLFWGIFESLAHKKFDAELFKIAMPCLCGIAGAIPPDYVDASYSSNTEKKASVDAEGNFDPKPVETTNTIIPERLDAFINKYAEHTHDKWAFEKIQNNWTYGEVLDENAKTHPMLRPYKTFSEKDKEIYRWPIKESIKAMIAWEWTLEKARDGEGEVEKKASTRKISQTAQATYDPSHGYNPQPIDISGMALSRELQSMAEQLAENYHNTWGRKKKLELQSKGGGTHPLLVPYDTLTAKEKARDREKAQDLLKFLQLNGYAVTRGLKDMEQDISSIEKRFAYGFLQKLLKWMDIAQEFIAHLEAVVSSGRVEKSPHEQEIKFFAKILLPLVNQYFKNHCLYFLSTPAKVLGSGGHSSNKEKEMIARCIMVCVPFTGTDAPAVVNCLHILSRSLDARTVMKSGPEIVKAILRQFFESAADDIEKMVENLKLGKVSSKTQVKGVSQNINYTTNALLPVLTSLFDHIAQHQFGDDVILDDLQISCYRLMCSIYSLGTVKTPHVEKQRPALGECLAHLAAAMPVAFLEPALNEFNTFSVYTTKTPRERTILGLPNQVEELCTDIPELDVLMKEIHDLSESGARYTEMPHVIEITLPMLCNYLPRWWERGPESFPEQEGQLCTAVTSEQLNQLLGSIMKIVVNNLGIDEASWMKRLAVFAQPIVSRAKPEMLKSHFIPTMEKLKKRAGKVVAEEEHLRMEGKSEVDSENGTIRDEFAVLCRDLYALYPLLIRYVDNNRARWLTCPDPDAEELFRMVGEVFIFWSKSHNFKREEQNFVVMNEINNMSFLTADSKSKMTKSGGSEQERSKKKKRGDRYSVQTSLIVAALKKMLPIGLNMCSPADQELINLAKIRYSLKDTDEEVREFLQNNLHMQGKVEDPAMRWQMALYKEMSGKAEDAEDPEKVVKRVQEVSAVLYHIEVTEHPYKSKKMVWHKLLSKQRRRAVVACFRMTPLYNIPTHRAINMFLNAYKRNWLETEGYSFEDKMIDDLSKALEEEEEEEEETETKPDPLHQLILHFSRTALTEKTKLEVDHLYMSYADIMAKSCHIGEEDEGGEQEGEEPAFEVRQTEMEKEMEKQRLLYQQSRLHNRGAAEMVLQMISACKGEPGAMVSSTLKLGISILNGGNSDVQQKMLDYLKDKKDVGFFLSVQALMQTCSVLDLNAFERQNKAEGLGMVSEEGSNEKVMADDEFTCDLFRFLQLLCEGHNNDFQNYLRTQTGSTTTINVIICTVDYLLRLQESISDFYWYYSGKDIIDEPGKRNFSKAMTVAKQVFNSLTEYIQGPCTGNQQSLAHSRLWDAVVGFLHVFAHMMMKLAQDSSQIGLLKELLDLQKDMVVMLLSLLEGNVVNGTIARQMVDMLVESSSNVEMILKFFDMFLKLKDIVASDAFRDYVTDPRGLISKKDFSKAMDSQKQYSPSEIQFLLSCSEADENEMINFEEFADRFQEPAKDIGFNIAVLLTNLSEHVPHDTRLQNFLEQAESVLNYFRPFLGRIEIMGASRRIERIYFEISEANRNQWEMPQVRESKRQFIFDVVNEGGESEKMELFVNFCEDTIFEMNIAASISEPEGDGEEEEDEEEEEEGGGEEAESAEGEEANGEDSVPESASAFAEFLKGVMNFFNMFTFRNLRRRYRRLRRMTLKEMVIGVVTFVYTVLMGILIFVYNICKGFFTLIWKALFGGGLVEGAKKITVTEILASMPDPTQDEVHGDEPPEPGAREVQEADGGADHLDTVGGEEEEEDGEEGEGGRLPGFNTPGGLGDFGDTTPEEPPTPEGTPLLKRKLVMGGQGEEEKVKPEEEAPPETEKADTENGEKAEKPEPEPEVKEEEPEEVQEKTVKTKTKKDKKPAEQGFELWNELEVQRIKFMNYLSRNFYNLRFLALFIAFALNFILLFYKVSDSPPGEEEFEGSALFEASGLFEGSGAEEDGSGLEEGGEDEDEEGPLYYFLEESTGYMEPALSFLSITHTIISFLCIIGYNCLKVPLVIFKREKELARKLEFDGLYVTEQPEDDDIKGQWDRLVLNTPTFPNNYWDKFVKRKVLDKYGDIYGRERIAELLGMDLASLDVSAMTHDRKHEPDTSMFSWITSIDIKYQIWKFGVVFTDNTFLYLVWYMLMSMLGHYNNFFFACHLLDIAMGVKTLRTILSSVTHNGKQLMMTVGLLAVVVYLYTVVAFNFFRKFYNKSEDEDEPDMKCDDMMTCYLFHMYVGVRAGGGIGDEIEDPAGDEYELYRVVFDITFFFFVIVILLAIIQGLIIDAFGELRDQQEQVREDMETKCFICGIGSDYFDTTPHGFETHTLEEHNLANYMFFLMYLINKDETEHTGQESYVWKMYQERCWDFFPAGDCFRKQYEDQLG

Clc1ccc(Cl)c(-c2c(Cl)ccc(Cl)c2Cl)c1 [PCB 95]
EC10 (RyR1 [1]; NBH killifish skeletal muscle): 9.23 nM
maximum response achieved, [^3H]Ry binding (RyR1 [1]; NBH killifish skeletal muscle): 301 % of the DMSO control
EC10 (RyR1 [1]; SC killifish skeletal muscle): 4.11 nM
maximum response achieved, [^3H]Ry binding (RyR1 [1]; SC killifish skeletal muscle): 248 % of the DMSO control
EC50 (RyR1 [1]; NBH killifish skeletal muscle, 95% CI 77.7–119.1): 96.2 nM
EC50 (RyR1 [1]; SC killifish skeletal muscle, 95% CI 36.6–84.6): 55.6 nM

[Ca+2] [Ca^2+]
Ca^2+ levels leading to receptor activation (RyR1 [2]): below 250 µM
Ca^2+ levels leading to receptor inactivation (RyR1 [2]): above 500 µM

CC(C)[C@@]1(O)[C@@H](OC(=O)c2ccc[nH]2)[C@@]2(O)[C@@]3(C)C[C@]4(O)O[C@@]5([C@H](O)[C@@H](C)CC[C@]35O)[C@@]2(O)[C@@]14C [[^3H]Ry, ryanodine]
High Affinity Bmax (RyR1 [3]; NBH killifish skeletal muscle): 1.63 ± 0.32 pmol/mg
Low Affinity Bmax (RyR1 [3]; NBH killifish skeletal muscle): 6.69 ± 0.92 pmol/mg
High Affinity Bmax (RyR1 [3]; SC killifish skeletal muscle): 1.47 ± 0.31 pmol/mg
Low Affinity Bmax (RyR1 [3]; SC killifish skeletal muscle, 95% CI 0.81 to 5.05): 2.93 ± 1.07 pmol/mg
